# XBP1 UPR activ: activators of adaptive XBP1 UPR arm, primary screen, cell-based, CHO-XBP1 luciferase reporter, luminescence, uHTS | 330,000 tested, 0.33% active | IRE1-XBP1 UPR activation; percent of tunicamycin response, DMSO as zero | activation, % at 20 µM | AID 463104, 2010;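 active = versus positive control, 20 µM dose yields 30% or more activation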
#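 Assay system: IRE1-XBP1 luciferase reporter CHO line. Input: 1000 cells/well. Buffer or medium: F12 with 10% serum. Doses: 20 µM, 1% DMSO. Times: overnight seeding at 37 °C, 6 h compound treatment at 37 °C. Technique: Steady-Glo luciferase glow luminescence, 10 min after reagent addition.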
# T cruzi inh: inhibitors of intracellular T. cruzi growth, primary screen, luminescence, NIH3T3 host cells | T. cruzi beta-gal in NIH3T3, 90 h | inhibition, % (test concentration not listed) | 300,000 tested, 1.4% active;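 active = mean inhibition across valid replicates above about 55%, limit read from the data; inconclusive = mean below that limit but half or more replicates reach it; inactive = mean below it, under half of replicates reach it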;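 also: signal also drops with host cell toxicity which is not excluded here; higher percent means less beta-gal luminescence so fewer parasites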
#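 System: mouse NIH/3T3 fibroblasts infected with β-gal-expressing T. cruzi Tulahuen C4 / Input: NIH/3T3 cells, 5,000 per well / Buffer or medium: Low-serum DMEM with 2% FBS / Probe or stimulus: 5000 reporter trypomastigotes per well / Schedule: ≥90 h infection period, 3 h prior cell attachment / Measured by: GalScreen luminescence, 60 min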
# Mdm2-MdmX inh: inhibitors of human Mdm2-MdmX association, primary screen, cell-based, luminescence, split luciferase, SaOS-2, uHTS | Protein Mdm4 (Homo sapiens) + E3 ubiquitin-protein ligase Mdm2 (Homo sapiens), … | SaOS-2 split-luciferase Mdm2/MdmX complementation | inhibition, % at 8 µM | 330,000 tested, 3% active | AID 485346, 2010;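 active = inhibition of at least 50% at 8 µM in the primary screen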
# Target sequence (O15151 whole entry, looked up): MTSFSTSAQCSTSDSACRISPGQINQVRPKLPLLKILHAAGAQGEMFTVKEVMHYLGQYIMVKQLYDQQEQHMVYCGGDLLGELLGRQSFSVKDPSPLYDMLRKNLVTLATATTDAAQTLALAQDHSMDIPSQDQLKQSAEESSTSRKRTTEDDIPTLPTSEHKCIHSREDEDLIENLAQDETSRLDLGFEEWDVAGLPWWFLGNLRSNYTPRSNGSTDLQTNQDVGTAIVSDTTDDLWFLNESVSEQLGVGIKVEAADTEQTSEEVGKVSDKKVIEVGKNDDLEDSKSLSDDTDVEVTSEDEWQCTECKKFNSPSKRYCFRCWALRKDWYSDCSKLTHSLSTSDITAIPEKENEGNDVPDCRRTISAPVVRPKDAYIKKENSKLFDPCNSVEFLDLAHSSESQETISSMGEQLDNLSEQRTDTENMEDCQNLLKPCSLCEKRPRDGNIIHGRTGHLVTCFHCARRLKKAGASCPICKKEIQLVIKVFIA
# Target sequence (Q00987 whole entry, looked up): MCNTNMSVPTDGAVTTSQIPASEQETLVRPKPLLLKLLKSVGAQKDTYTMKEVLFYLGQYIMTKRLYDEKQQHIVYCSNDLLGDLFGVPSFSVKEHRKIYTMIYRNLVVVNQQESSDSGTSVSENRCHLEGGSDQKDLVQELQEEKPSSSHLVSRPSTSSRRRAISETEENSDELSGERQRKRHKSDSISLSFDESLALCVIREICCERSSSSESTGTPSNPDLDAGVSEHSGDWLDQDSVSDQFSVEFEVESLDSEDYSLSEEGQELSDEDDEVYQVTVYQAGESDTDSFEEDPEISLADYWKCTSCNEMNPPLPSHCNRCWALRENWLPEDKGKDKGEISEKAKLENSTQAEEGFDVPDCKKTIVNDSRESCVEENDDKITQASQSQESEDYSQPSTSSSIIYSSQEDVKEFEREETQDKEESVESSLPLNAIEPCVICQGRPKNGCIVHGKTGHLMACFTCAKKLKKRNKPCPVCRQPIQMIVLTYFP
# CSC inhib: cancer stem cell viability inhibitors, primary screen, luminescence. cancer stem cell-like cells viability. 300,000 tested, 1.1% active. inhibition, % at 7.5 µM; in the data active = inhibition above about 75%; inconclusive = no clear call, values can overlap the other calls; tested in HMLE shEcad cells
# Beta apoptosis: inhibitors of cytokine-induced beta cell apoptosis, primary screen, luminescence. protection from apoptosis, % (test concentration not listed). INS-1E cytokine-induced death, ATP luminescence, 48 h; percent of positive-control rescue, neutral wells zero. 300,000 tested, 0.8% active;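 active = Every replicate reaches about 75%, or at least half do and their mean reaches it too, limit read from the data; inconclusive = At least half of replicates reach the limit but their mean does not; inactive = Under half of replicates reach the limit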;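 also: higher means more ATP so stronger rescue from cytokine killing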
# UPR CHOP act: activators of apoptotic CHOP UPR arm, primary screen, cell-based, CHO-CHOP luciferase reporter, luminescence, uHTS | AID 449763, 2010 | UPR activation; percent of tunicamycin response over DMSO baseline | activation, % at 10 µM | 330,000 tested, 0.34% active;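 active = at 10 µM dose, activation of 40% or more, normalized to positive control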
#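 Test system: CHO-CHOP cells, stable luciferase reporter of PERK-eIF2a-CHOP signalling | Quantity: 500 CHO-CHOP cells per well | Buffer or medium: F12 plus 10% serum | Compound dosing: 10 µM single point, 0.5% DMSO | Schedule: 6 h compound treatment, 37 °C | Signal: Luciferase luminescence | Control set: Tunicamycin high control, DMSO low control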
# Mdm2-MdmX conf: Mdm2-MdmX complex disruptors, retested hits, confirmation, luminescence, single concentration | AID 489028, 2010 | Mdm2-MdmX binding, luminescent assay | inhibition, % at 8 µM | 10,000 tested, 55% active | shares compounds with Mdm2-MdmX inh; in the data active = inhibition above about 40%
# Full FLuc ctr: full-length luciferase signal inhibition, confirmation, counter-screen for Mdm2/MdmX interaction inhibitor project, cell-based, single concentration, SaOS-2; inhibition, % at 8 µM; 6,200 tested, 77% active; AID 504607, 2011; shares compounds with Mdm2-MdmX inh; SaOS-2 full-length luciferase counterscreen, luminescence;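 active = mean inhibition at 8 µM reaching about 37%, which flags the compound as non-specific, limit read from the data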;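 also: p53-null SaOS-2 cells with luciferase driven by a doxycycline-inducible promoter; compound on cells about two nights before reading with doxycycline added after day one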
# A number is an active result; – = inactive; ? = inconclusive; · = no result given. This is a sample that favours compounds with a hit; in the whole collection about 5% have one here.
SMILES,XBP1 UPR activ,T cruzi inh,Mdm2-MdmX inh,CSC inhib,Beta apoptosis,UPR CHOP act,Mdm2-MdmX conf,Full FLuc ctr
CNc1nc(NCc2ccccc2)c2ccccc2n1,–,–,65.6,–,–,–,–,·
Cc1cc(C)cc(OCC(=O)Nc2nc(-c3cccnc3)cs2)c1,–,–,78,–,–,–,–,·
CCCCN(C(=O)c1cccc(S(=O)(=O)N2CC(C)OC(C)C2)c1)c1c(N)n(CC(C)C)c(=O)[nH]c1=O (stereo not drawn),–,–,–,–,–,–,·,·
Cc1cc(C(=O)N/N=C/c2cc(Br)ccc2OC(=O)c2ccccc2Cl)n[nH]1,–,–,57.5,·,·,–,46.0,53.0
CN1CCN(C(c2ccc(C(F)(F)F)cc2)c2cc(Cl)c3cccnc3c2O)CC1 (stereo not drawn),–,59.0,85.5,109.7,100.4,–,81.2,–
CNC(=O)C(=O)NCC1OCCN1S(=O)(=O)c1ccc([N+](=O)[O-])cc1 (stereo not drawn),–,–,–,–,·,–,·,·
COc1cc(Cl)cc2c1Sc1ccccc1/C2=C/CCN(C)C,–,–,69,–,·,–,–,·
CCN(CC)CCNC(=O)c1ccc2c(c1NCCO)C(=O)c1ccccc1C2=O,–,–,91.1,–,116.0,–,83.7,–
Cc1ccc(S(=O)(=O)Nc2cccc(C(=O)NCC3(N4CCCCC4)CCCCC3)c2)cc1F,–,–,–,–,–,–,·,·
COc1ccc(C(=O)NCCS(=O)(=O)N2CCCCCC2)cc1,–,–,–,–,–,–,·,·
c1ccc(C2CC(c3ccccc3)n3c(nc4ccccc43)N2)cc1 (stereo not drawn),–,–,63,–,–,–,40,48
Cc1ccc(C(=O)Nc2cccc(NC(=O)c3ccc(C)o3)n2)o1,–,–,–,–,–,–,·,·
O=C(Cn1cnc2c(oc3nc4c(cc32)CCCC4)c1=O)Nc1cccc(Cl)c1,–,–,57.0,–,–,–,–,·
CN(CCCC(=O)Nc1ccc(Br)cc1F)S(=O)(=O)c1ccccc1,–,–,–,–,–,–,·,·
CC(=O)N1CCCC1(C(=O)O)c1ccccc1 (stereo not drawn),–,–,–,–,–,–,·,·
COc1ccc(NC(=O)CCNS(=O)(=O)c2cc(Br)cnc2N)c(OC)c1,–,–,–,–,–,–,·,·
CN(C)c1ccc(Sc2nnc(NC(=O)Nc3ccc(Cl)cc3Cl)s2)cc1,–,–,79,–,–,–,–,·
COc1ccc(S(=O)(=O)N2CCc3ccccc32)cc1C(=O)Nc1ccc(C(N)=O)cc1,–,–,97.8,–,–,–,60.0,66.3
c1ccc(Cc2nc3ccccc3[nH]2)cc1,–,–,–,–,–,–,·,·
Cc1cccc(C(=O)O/N=C(\N)Cc2ccc([N+](=O)[O-])cc2)c1,–,–,89,–,–,–,56,54
COc1ccc(C2CC(c3ccc4ccccc4c3)=NN2C(=O)CNC2CCCCC2)cc1 (stereo not drawn),–,79.9,61.8,–,–,–,–,·
Fc1ccc(NC(=S)Nc2cccc3cnccc23)cc1,–,–,–,–,–,–,·,·
Cc1ccn2c(=O)c(C(=O)NC3CCCCC3C)c(O)nc2c1 (stereo not drawn),–,–,66.9,–,·,–,66.7,67.5
COc1cc(CNC(C)c2ccccc2)cc(Cl)c1OCC(=O)Nc1ccccc1 (stereo not drawn),–,–,68,–,–,–,56,51
CC1CC(=O)c2c(cc3c(-c4c(O)cc(O)c5c(O)c6c(cc45)OC(C)CC6=O)c(O)cc(O)c3c2O)O1 (stereo not drawn),–,71.4,100.3,–,98.3,–,93.2,–
SMILES,XBP1 UPR activ,T cruzi inh,Mdm2-MdmX inh,CSC inhib,Beta apoptosis,UPR CHOP act,Mdm2-MdmX conf,Full FLuc ctr
O=C(CN(c1cccc(C(F)(F)F)c1)S(=O)(=O)c1ccc(Cl)c([N+](=O)[O-])c1)NCc1ccccc1Cl,–,–,73,101,–,–,–,103
COc1cc(CNC(C)c2ccccc2)cc(Br)c1OCc1ccc(F)cc1 (stereo not drawn),–,55,60,–,113,–,63,75
O=C(NNC1=C(C(=O)C(F)(F)F)CCC1)c1ccc(Cl)cc1,–,–,51.9,81.9,–,–,55.0,75.5
CC(C)Oc1ccc(NC(=O)c2ccncc2)cc1,–,–,–,–,–,–,·,·
Cc1nnc(SC(=O)N2c3ccccc3Sc3ccccc32)s1,–,–,96.9,–,–,–,97.6,51.8
COc1ccc(-c2nnc(SCC(=O)N3c4ccccc4Sc4ccccc43)o2)cc1,–,–,–,–,–,–,·,·
COc1cccc(NC(=O)c2ccc(CN3CCN(c4ccccc4)CC3)cc2)c1,–,–,57.2,–,–,–,–,·
N#C/C(=C/c1cn(-c2ccccc2)nc1-c1cccc(OCc2ccc(F)cc2)c1)C(=O)NCCCn1ccnc1,–,63,52,99,–,–,–,·
N/C(Cc1ccc([N+](=O)[O-])cc1)=N\OC(=O)c1ccccc1Br,–,–,60,–,–,–,–,·
CSc1ccc(C=NNc2ccc(S(=O)(=O)Nc3ccccc3C(=O)O)cc2[N+](=O)[O-])cc1,–,·,–,–,–,–,·,·
CC1(NC(=O)CC[N+](C)(C)CCO)CS(=O)(=O)CC1S(=O)(=O)[O-] (stereo not drawn),–,–,–,–,–,–,·,·
O=C1CC(=C(c2ccccc2)c2ccccc2)C(=O)N1CCCCN1CCN(c2cccc(Cl)c2)CC1,–,–,60.3,113.1,–,–,–,·
COc1ccc(CCNC(=O)C2CCN(S(C)(=O)=O)CC2)cc1,–,–,–,–,–,–,·,·
CCc1nc(N=C(N)N)nc2ccccc12,–,?,59,–,–,–,–,·
CN1CCN(S(=O)(=O)c2ccc3ccccc3c2)CC1,–,–,–,–,–,–,·,·
Cc1ccc(N2C(=O)N(CC(=O)Nc3ccc(C)cc3[N+](=O)[O-])C(=O)C2C)cc1 (stereo not drawn),–,–,–,–,–,–,·,·
O=C(CC(c1cccs1)S(=O)(=O)c1ccccc1)c1ccc(F)cc1 (stereo not drawn),–,–,–,–,–,–,·,·
c1ccc2c(c1)nc(NCc1ccc3c(c1)OCO3)n2CCN1CCOCC1,–,–,–,–,–,–,·,·
COc1ccc(-c2nnn(CC(=O)N(Cc3cccs3)C(C)C(=O)NCCC(C)C)n2)cc1OC (stereo not drawn),–,–,–,–,–,–,·,·
O=C(Nc1ccccc1)Nc1ccc(Cl)c([N+](=O)[O-])c1,–,–,80,–,–,–,50,43
O=C1CCCN1CCCNc1ncnc2sccc12,–,–,–,–,–,–,·,·

# From PubChem
